In the RNAGym collection of RNA variant scans (doi:10.1126/science.aae0568):
Fewer inactive variants are shown than the library holds.

B1: tRNA (parent)
chain: GUUCCGUUGGCGUAAUGGUAACGCGUCUCCCUCCUAAGGAGAAGACUGCGGGUUCGAGUCCCGUACGGAACG

Variants of: B1
Assay: yeast fitness relative to wild type (ratio to wild type); higher = fitter; tRNA-Arg(CCU), competitive growth, 37 C, YPD
Procedure, shortened: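 Start and end populations of a pooled competition were compared by 100-nucleotide paired-end sequencing of gene amplicons. The Saccharomyces cerevisiae strains carried tRNA-Arg(CCU) gene variants at the native genomic locus, synthesised with a 3% per-site mutation rate at 69 sites, and competed in YPD at 37°C for 24 hours in six parallel replicates. Darwinian fitness relative to wild type was based on the change in genotype frequencies. Genotypes required ≥ 100 starting reads, and estimates < 0.5 were set to 0.5.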

Going from U16G C22U G25A to G17A C22A G25A, the yeast fitness rises from no more than 0.5 to 0.501.

First: G17A A21C
Second: G17C A42C C61A
The yeast fitness of the first is higher: 0.67 for the first, no more than 0.5 for the second.

First: U16G C22U C62U
Second: U16G A42U
The yeast fitness of the first is lower: 0.645 for the first, 0.994 for the second.

G17C A37G C55U and G17C G18C C31G A42G cannot be ordered by yeast fitness: no more than 0.5 for the first, no more than 0.5 for the second.

Compared with G17C C33A C55A, G17A C31G G48A is lower in yeast fitness: 0.672 for the first, no more than 0.5 for the second.

Going from U16G C46U A65C to G17A C22U U28C A65U, the yeast fitness falls from 1.13 to no more than 0.5.

First: G17A C33U A43U A57G G67U
Second: G17A C31U A42C
The yeast fitness of the first is lower: no more than 0.5 for the first, 0.582 for the second.

G17A C30G A45G A65U and U16G C29U C31A A57C G67C cannot be ordered by yeast fitness: no more than 0.5 for the first, no more than 0.5 for the second.

First: G17C C22G
Second: G17A C61A G63A G67A
The yeast fitness of the first is higher: 0.619 for the first, 0.542 for the second.

Compared with G17A C22U U28C U54G A57C C62U, G17A C30A C66U A70G is lower in yeast fitness: 0.535 for the first, no more than 0.5 for the second.

Compared with G17A A37C G52A G56A G63C, G17A C61U C66U is higher in yeast fitness: no more than 0.5 for the first, 0.599 for the second.

Going from G17C C24U A36G to G17C C24G U28A C30U C49U A65U A69C, the yeast fitness falls from 0.607 to no more than 0.5.

First: G17C A36G A45G
Second: G17A G56A C66U
The yeast fitness of the first is lower: 0.505 for the first, 0.678 for the second.

G17C G39C G63A and G17A C30G A45G C61G cannot be ordered by yeast fitness: no more than 0.5 for the first, no more than 0.5 for the second.

Compared with U16G A45G, U16G A45U is lower in yeast fitness: 1 for the first, 0.969 for the second.

Going from G17A C34U C46G A65U to G17C C22A C31G C55G A70U, the yeast fitness rises from no more than 0.5 to 0.527.

Compared with G17A C22A A36G A45C C46U, G17C C33G U59G A69U is higher in yeast fitness: no more than 0.5 for the first, 0.665 for the second.

Compared with G17C C24G G63C, U16G C24U U28C A36C A65C is higher in yeast fitness: no more than 0.5 for the first, 0.58 for the second.

U16G G39A A45C C61A A69U and G17C G18C U19G C24G cannot be ordered by yeast fitness: no more than 0.5 for the first, no more than 0.5 for the second.

Going from G17C C61U C62U C66A to U16G A43U G50C, the yeast fitness falls from 0.593 to 0.576.

Compared with G17A U28A A37G, U16G C30A G51C G56C C62G is higher in yeast fitness: no more than 0.5 for the first, 0.65 for the second.

Compared with G17C C22A U28C A40G A45C C66G A69U, G17A A70U is higher in yeast fitness: no more than 0.5 for the first, 0.864 for the second.

Compared with G17A U26C, G17A A36G C66U is lower in yeast fitness: 0.784 for the first, 0.65 for the second.

G17A U28C C46U G63A and G17C A37U A42U C49G G51A C61U cannot be ordered by yeast fitness: no more than 0.5 for the first, no more than 0.5 for the second.

Going from G17A C22U U59A to U16G C29U, the yeast fitness rises from no more than 0.5 to 0.806.

First: U16G C31A C60A G67A
Second: U16G G44C
The yeast fitness of the first is lower: 0.678 for the first, 0.912 for the second.

G17C C30G C33G and G17A C30U A42C cannot be ordered by yeast fitness: no more than 0.5 for the first, no more than 0.5 for the second.

Compared with G17C G25C G50A U59C G68A, G17C G23U U28A C31G is higher in yeast fitness: no more than 0.5 for the first, 0.655 for the second.

Compared with G17A U26G C29G C62U A70G, G17A C30G is higher in yeast fitness: no more than 0.5 for the first, 0.604 for the second.

Compared with G17C C33G A70G, G17A U32C A40G is higher in yeast fitness: no more than 0.5 for the first, 0.573 for the second.

First: U16G C62U
Second: G17A C62U A69U
The yeast fitness of the first is higher: 0.853 for the first, 0.587 for the second.

Going from G17C C22U C30U A37U to G17A C31U U54G, the yeast fitness rises from no more than 0.5 to 0.639.

Compared with G17A U54A A70G, G17C A36G C66U A69C is higher in yeast fitness: no more than 0.5 for the first, 0.803 for the second.

G17A C30G C61G and U16G G39C A42U U54C C55G U64A cannot be ordered by yeast fitness: no more than 0.5 for the first, no more than 0.5 for the second.

Going from G17A C31A G48C to U16G U26A C34U G50A, the yeast fitness rises from no more than 0.5 to 0.552.

First: G17C G18C
Second: G17A C22A U35C A45C C46U
The yeast fitness of the first is higher: 0.576 for the first, 0.537 for the second.

Compared with G17C C24A, G17C C24U is higher in yeast fitness: 0.56 for the first, 0.607 for the second.

Compared with G17C A20U C27U U53C, G17C C33U A37C is lower in yeast fitness: 0.619 for the first, no more than 0.5 for the second.

First: G17A C60G
Second: U16G C61U A69C
The yeast fitness of the first is lower: 0.586 for the first, 0.644 for the second.

First: G17C A57G G67A
Second: U16G G25C C46U G50A
The yeast fitness of the first is lower: 0.56 for the first, 0.581 for the second.

First: U16G G48A
Second: G17A U28C A42C C62U A70U
The yeast fitness of the first is higher: 0.903 for the first, no more than 0.5 for the second.

Compared with G17A C22U U32A C34U A37G A40U C62A G63A, G17C C29A A57U is lower in yeast fitness: 0.512 for the first, no more than 0.5 for the second.

Going from G17A C31U G52A to G17C G39C, the yeast fitness rises from no more than 0.5 to 0.59.

First: G17A C61G G68A
Second: G17C A57G
The yeast fitness of the first is lower: no more than 0.5 for the first, 0.68 for the second.

G17A U47C A57G A69U and G17A A45U G52A cannot be ordered by yeast fitness: no more than 0.5 for the first, no more than 0.5 for the second.

Compared with G17A G18A, G17A G18C is lower in yeast fitness: 0.65 for the first, 0.63 for the second.

First: U16G C62U A70C
Second: G17C C24A U47A C66U A69U
The yeast fitness of the first is higher: 0.565 for the first, no more than 0.5 for the second.

G17A C27G C46G A65G and G17C G18C A20G C30A G50A A69C cannot be ordered by yeast fitness: no more than 0.5 for the first, no more than 0.5 for the second.

Going from G17C C49G to G17C C31A C60A A65U, the yeast fitness falls from 0.743 to 0.532.

First: G17C C22G U26C U47A C66G
Second: U16G C60G
The yeast fitness of the first is lower: no more than 0.5 for the first, 0.658 for the second.

First: G17C A36G A57G C66U A69C
Second: U16G G23C U35C
The yeast fitness of the first is lower: 0.59 for the first, 0.655 for the second.

First: G17A A40U G52A C60U G63C
Second: G17A A20C G44C
The yeast fitness of the first is lower: no more than 0.5 for the first, 0.617 for the second.

Compared with U16G C61U C66G, G17A G25C A65C is higher in yeast fitness: 0.569 for the first, 0.611 for the second.

Compared with G17A C31U A70C, G17A A37C A69C is lower in yeast fitness: 0.658 for the first, 0.648 for the second.

First: G17C A43U
Second: G17A U28G C30G A40C A42U
The yeast fitness of the first is higher: 0.589 for the first, no more than 0.5 for the second.

First: G17A C62A
Second: G17A C62U
The yeast fitness of the first is lower: 0.558 for the first, 0.736 for the second.

Going from G17A A42G U64A to G17C C30G C60G G63A A65U C66U, the yeast fitness falls from 0.58 to 0.549.

First: G17A C31G G68A
Second: G17C C55U
The yeast fitness of the first is lower: no more than 0.5 for the first, 0.598 for the second.

First: G17C C55A
Second: G17C C55G
The yeast fitness of the first is lower: no more than 0.5 for the first, 0.616 for the second.

G17A A36U C46U and G17A A21C C29G A70U cannot be ordered by yeast fitness: no more than 0.5 for the first, no more than 0.5 for the second.

Going from G17A C30G C46U G63C C66U to G17A U32C, the yeast fitness rises from no more than 0.5 to 0.704.

Going from G17A U32G to G17A G56C G58C G63A, the yeast fitness falls from 0.572 to no more than 0.5.

Going from G17C G25A U32A A43G A57U to G17C A20C C49U G52A C61A C62G, the yeast fitness falls from 0.546 to no more than 0.5.

First: G17A A45G
Second: U16G C49U G63A
The yeast fitness of the first is lower: 0.875 for the first, 0.994 for the second.

First: U16G U32C
Second: G17A C34A G52U
The yeast fitness of the first is higher: 0.915 for the first, no more than 0.5 for the second.

First: G17A C66A
Second: G17A C29U U35G A37C G38C A65C
The yeast fitness of the first is higher: 0.647 for the first, no more than 0.5 for the second.

Going from G17A C31A U32A to G17C C24A A36U G41C, the yeast fitness falls from 0.62 to no more than 0.5.

Going from U16G G52A to G17C C34U, the yeast fitness falls from 0.668 to 0.529.

Going from G17A A37G to U16G A45U U54C U64A, the yeast fitness falls from 0.606 to no more than 0.5.

Compared with G17A U64C, G17C G39A G52A is lower in yeast fitness: 0.878 for the first, no more than 0.5 for the second.

First: G17C G23A G25C C29G A36U G39A C46U C55U
Second: G17C C24A A45C
The yeast fitness of the first is lower: no more than 0.5 for the first, 0.508 for the second.

Going from U16G C24U U28C A36C U59C A65C to G17A C24U C29G, the yeast fitness rises from no more than 0.5 to 0.533.

G17A G56C G58C G68A and G17C C29A A36G A43U cannot be ordered by yeast fitness: no more than 0.5 for the first, no more than 0.5 for the second.

First: G17C C24G C34U
Second: G17C C24G U28A C30U
The yeast fitness of the first is lower: 0.527 for the first, 0.646 for the second.

G17C A42C G68A and U16G C49U G56C cannot be ordered by yeast fitness: no more than 0.5 for the first, no more than 0.5 for the second.

U16G C34G A42G C49G U64A and G17A A43G A45G C62G cannot be ordered by yeast fitness: no more than 0.5 for the first, no more than 0.5 for the second.

Compared with G17C G25C, G17C A20U G52C is lower in yeast fitness: 0.658 for the first, no more than 0.5 for the second.

Going from G17A A20C C24U to G17C A21C U28C C60A A65G, the yeast fitness falls from 0.562 to no more than 0.5.

First: U16G A65U
Second: G17A G41C A43G G58C
The yeast fitness of the first is higher: 0.876 for the first, no more than 0.5 for the second.

G17C A45U A65C and G17A C33G A40U G51C cannot be ordered by yeast fitness: no more than 0.5 for the first, no more than 0.5 for the second.

First: G17C A21G A40C G44C C61A
Second: G17C A20G C46A C60U
The yeast fitness of the first is higher: 0.622 for the first, no more than 0.5 for the second.

Going from U16G U47A U54A A57U U64A A69U to G17A A69C A70C, the yeast fitness falls from 0.678 to 0.588.

Compared with G17A U54A, U16G C22G U47G is lower in yeast fitness: 0.566 for the first, 0.557 for the second.

With G17A C30U A57C A69C the yeast fitness was 0.688.
